Assay results as given in ChEMBL document CHEMBL1157180 (Bioorg Med Chem, 2008).
pIC50, pKi: −log10 of the molar value. Active and inactive are the calls of the source. The rule behind the calls is not given here.

Columns and labels:
[1] = target: T1, Muscarinic acetylcholine receptor M1 (Rattus norvegicus, UniProt P08482); assay: Displacement of [3H]Quinuclidinyl benzilate from muscarinic M1 receptor in Wistar rat cortex synaptosomal membrane
T1 sequence (P08482 whole entry): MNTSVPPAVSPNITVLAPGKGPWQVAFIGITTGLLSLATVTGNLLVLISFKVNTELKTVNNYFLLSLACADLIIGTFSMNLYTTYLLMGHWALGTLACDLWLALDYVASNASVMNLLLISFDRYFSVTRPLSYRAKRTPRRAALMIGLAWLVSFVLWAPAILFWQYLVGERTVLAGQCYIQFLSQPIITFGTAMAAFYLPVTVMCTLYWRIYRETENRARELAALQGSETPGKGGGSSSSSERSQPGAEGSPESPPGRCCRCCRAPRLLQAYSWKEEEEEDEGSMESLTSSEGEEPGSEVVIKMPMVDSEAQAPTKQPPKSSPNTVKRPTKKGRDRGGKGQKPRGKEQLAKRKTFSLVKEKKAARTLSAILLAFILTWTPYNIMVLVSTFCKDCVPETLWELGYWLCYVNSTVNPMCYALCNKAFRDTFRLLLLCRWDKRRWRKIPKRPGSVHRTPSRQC

Rattus norvegicus [2] = species on record: Rattus norvegicus; assay: Antiamnesic activity in Wistar rat assessed as reversal of scopolamine-induced memory loss by passive avoidance test; format: functional, organism-based
Rattus norvegicus [3] = species on record: Rattus norvegicus; assay: Reversal of scopolamine-induced memory and learning impairment in Wistar rat assessed as transfer latency for 90 seconds by plus maze test; format: functional, organism-based
Outline: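 Elevated plus maze in male Wistar rats, 30 min after treatment, given scopolamine alone or test agent plus scopolamine; controls got 0.9% saline. Each rat is placed at the end of an open arm facing away from the centre. Transfer latency (TL) is the time to enter an enclosed arm. Day 1 has 90 s exploration (TL1, learning) and day 2 is a retest of the same rats (TL2, memory).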

Rattus norvegicus [4] = species on record: Rattus norvegicus; assay: Reversal of scopolamine-induced spartial working memory loss in Wistar rat assessed by Y maze task; format: functional; design: concentration or dose not given beside the values
Outline: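 Male Wistar rats (200–250 g, n = 8) receive test agent with scopolamine and explore the Y-maze 30 min later. Arm entries, including returns, are recorded visually. An alternation is successive entries into all three arms on overlapping triplets. % alternation = actual alternations/(total entries − 2) × 100, compared against the scopolamine-only group.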

Rattus norvegicus [5] = assay: Acute toxicity in orally dosed Wistar rat after 1 week; format: organism-based; conditions: in vivo, po, 168 h
Outline: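 Rats, 8 per group, fasted 16 h, then given the compounds orally at various doses. Animals observed for 1 week after dosing, with deaths recorded daily.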

**Q.** With CN1CCC=C(C2CN(S(=O)(=O)c3ccccc3)CCO2)C1 (stereo unspecified) as the compound, how does the pIC50 [1] read?
**A.** Its pIC50 is 4.05.

**Q.** And the pKi [1]?
**A.** The pKi was 4.57.

**Q.** What about the Activity (Rattus norvegicus [2]) of the same compound?
**A.** The Activity was “Active”.

**Q.** What about the Activity (Rattus norvegicus [3]) of the same compound?
**A.** The Activity was “Active”.

**Q.** And the Activity (Rattus norvegicus [4])?
**A.** The Activity was 60%.

**Q.** What about the Activity (Rattus norvegicus [5]) of the same compound?
**A.** Its Activity is “Non-toxic”.

**Q.** CN1CCC=C(C2CN(S(=O)(=O)c3cc(Cl)ccc3Cl)CCO2)C1 (stereo unspecified) was tested. Which pIC50 [1] did it give?
**A.** Its pIC50 is 3.94.

**Q.** And the pKi [1]?
**A.** Its pKi is 4.46.

**Q.** What about the Activity (Rattus norvegicus [2]) of the same compound?
**A.** Its Activity is “Active”.

**Q.** What about the Activity (Rattus norvegicus [4]) of the same compound?
**A.** The Activity was 59%.

**Q.** What about the Activity (Rattus norvegicus [5]) of the same compound?
**A.** The Activity was “Non-toxic”.

**Q.** What does the source list for CN1CCC=C(C2CN(S(=O)(=O)c3cccc([N+](=O)[O-])c3)CCO2)C1 (stereo unspecified)?
**A.** pIC50 [1]: 3.70; pKi [1]: 4.21; Activity (Rattus norvegicus [2]): Active; Activity (Rattus norvegicus [5]): Non-toxic

**Q.** CN1CCC=C(C2CN(S(=O)(=O)c3ccc([N+](=O)[O-])cc3)CCO2)C1 (stereo unspecified) was tested. Which pIC50 [1] did it give?
**A.** Its pIC50 is 3.68.

**Q.** What about the pKi [1] of the same compound?
**A.** The pKi was 4.19.

**Q.** And the Activity (Rattus norvegicus [2])?
**A.** Its Activity is “Active”.

**Q.** What about the Activity (Rattus norvegicus [5]) of the same compound?
**A.** Its Activity is “Non-toxic”.

**Q.** With CN1CCC=C(C2CN(S(=O)(=O)c3ccccc3[N+](=O)[O-])CCO2)C1 (stereo unspecified) as the compound, how does the pIC50 [1] read?
**A.** Its pIC50 is 3.50.

**Q.** And the pKi [1]?
**A.** The pKi was 4.02.

**Q.** And the Activity (Rattus norvegicus [2])?
**A.** Its Activity is “Active”.

**Q.** And the Activity (Rattus norvegicus [5])?
**A.** The Activity was “Non-toxic”.

**Q.** With CN1CCC=C(C2CN(S(=O)(=O)c3ccc(C(C)(C)C)cc3)CCO2)C1 (stereo unspecified) as the compound, how does the pIC50 [1] read?
**A.** Its pIC50 is 4.72.

**Q.** And the pKi [1]?
**A.** The pKi was 5.40.

**Q.** What about the Activity (Rattus norvegicus [2]) of the same compound?
**A.** The Activity was “Active”.

**Q.** And the Activity (Rattus norvegicus [3])?
**A.** Its Activity is “Active”.

**Q.** And the Activity (Rattus norvegicus [4])?
**A.** The Activity was 61%.

**Q.** And the Activity (Rattus norvegicus [5])?
**A.** The Activity was “Non-toxic”.

**Q.** CN1CCC=C(C2CN(S(=O)(=O)c3ccc(Cl)cc3)CCO2)C1 (stereo unspecified) was tested. Which pIC50 [1] did it give?
**A.** Its pIC50 is 6.04.

**Q.** What about the pKi [1] of the same compound?
**A.** The pKi was 6.59.

**Q.** What about the Activity (Rattus norvegicus [2]) of the same compound?
**A.** The Activity was “Active”.

**Q.** What about the Activity (Rattus norvegicus [3]) of the same compound?
**A.** The Activity was “Active”.

**Q.** And the Activity (Rattus norvegicus [4])?
**A.** Its Activity is 64%.

**Q.** What about the Activity (Rattus norvegicus [5]) of the same compound?
**A.** Its Activity is “Non-toxic”.

**Q.** Cc1ccc(S(=O)(=O)N2CCOC(C3=CCCN(C)C3)C2)cc1 (stereo unspecified) was tested. Which pIC50 [1] did it give?
**A.** The pIC50 was 4.21.

**Q.** And the pKi [1]?
**A.** Its pKi is 4.85.

**Q.** What about the Activity (Rattus norvegicus [2]) of the same compound?
**A.** Its Activity is “Active”.

**Q.** What about the Activity (Rattus norvegicus [3]) of the same compound?
**A.** The Activity was “Active”.

**Q.** And the Activity (Rattus norvegicus [4])?
**A.** The Activity was 62%.

**Q.** What about the Activity (Rattus norvegicus [5]) of the same compound?
**A.** The Activity was “Non-toxic”.
